Data on 11 compounds can be found in ChEMBL document CHEMBL1140577, “Anticancer and anti-inflammatory activities of 1,8-naphthyridine-3-carboxamide derivatives” (Bioorg Med Chem Lett, 2007).

SMILES strings stand for the structures. pIC50: −log10 of the molar value. Active and inactive are the calls of the source. No cut-off for these calls is given here. Some results are limits rather than exact numbers.

In one assay the test system is PA-1. The assay can be described thus: Cytotoxicity against human PA1 cells after 72 hrs by MTT assay. The assay is classed as functional, cell-based. Particulars: PA-1, 72 h. Summed up:
(§1)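 5000–10,000 cells seeded per well and exposed for 72 h in a CO₂ incubator to five concentrations, the highest 10 µM (top soluble). MTT (125 µg) added for 3 h, then lysed with 10% SDS–0.01 N HCl for 1 h. Absorbance read at 540 nm. % cytotoxicity = (1 − (treated−blank)/control)×100.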
(Tetrazolium dyes change colour on reduction, which living cells bring about.)

A further assay relates to DU-145. The assay is described as follows: Cytotoxicity against human DU145 cells after 72 hrs by MTT assay. Format: functional, cell-based. As to conditions: DU-145, 72 h. Summed up:
as §1

Another assay has as its system KB. The assay can be described thus: Cytotoxicity against human KB cells after 72 hrs by MTT assay. The assay is classed as functional, cell-based. Summed up:
as §1

The test system of a further assay is SW-620. The assay is described as follows: Cytotoxicity against human SW620 cells after 72 hrs by MTT assay. Format: functional, cell-based. Particulars: SW-620, 72 h. Summed up: as §1
Another assay relates to HBL-100. The assay is described as follows: Cytotoxicity against human HBL100 cells after 72 hrs by MTT assay. Format: functional, cell-based. As to conditions: HBL-100, 72 h. The procedure, abridged:
as §1

For another assay, the system named is A549. The assay can be described thus: Cytotoxicity against human A549 cells after 72 hrs by MTT assay. Format: functional, cell-based. Particulars: A549, 72 h. Summed up:
as §1

Assay [1] is described as follows: Cytotoxicity against human MIA PaCa cells after 72 hrs by MTT assay. The assay is classed as functional, cell-based. The procedure, abridged:
as §1

The next assay concerns K562. The assay can be described thus: Cytotoxicity against human K562 cells after 72 hrs by MTT assay. The assay is classed as functional, cell-based. As to conditions: K562, 72 h. The procedure, abridged:
as §1

The nature of assay [2]: Antiinflammatory activity assessed as inhibition of TNFalpha secretion in LPS-induced C57BL/6 mouse dendritic cells at 1 ug/mL after 24 hrs by ELISA. The assay is classed as functional. As to conditions: C57BL/6, Dendritic cell. Summed up: (§2)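 DCs grown from femoral bone marrow of 8–12-week-old C57BL/6 mice in RPMI-1640 with 10% FBS and rmGM-CSF (20 ng/ml), 37 °C, 5% CO₂. Immature DCs stimulated with LPS (100 ng/ml) and exposed to compounds (0.001–10 µg/ml range) for 24 h. Cytokine in supernatant quantified by ELISA. % change = (B−A)/A×100, where A is LPS-stimulated DCs without compound.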
(In general: In an ELISA, binding on a coated surface is turned into a signal by an enzyme label.)

Assay [3] concerns Dendritic cell. The assay can be described thus: Antiinflammatory activity assessed as inhibition of IP-10 secretion in LPS-induced C57BL/6 mouse dendritic cells after 24 hrs by ELISA. The assay is classed as functional, cell-based. The procedure, abridged: as §2
The test system of a further assay is NIH3T3 (Mus musculus). The assay is described as follows: Cytotoxicity against mouse NIH3T3 cells after 72 hrs by MTT assay. As to conditions: NIH3T3, 72 h.
Assay [4] in a line: Antiinflammatory activity assessed as inhibition of IL1-beta secretion in LPS-induced C57BL/6 mouse dendritic cells after 24 hrs by ELISA. Format: functional, Dendritic cell. The procedure, abridged:
as §2

Assay [5] has as its system Dendritic cell. The assay is described as follows: Myeloprotective activity assessed as stimulation of MIP1 secretion in mouse dendritic cells after 24 hrs by ELISA relative to basal level. Format: functional, cell-based. The procedure, abridged: (§3)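 Murine bone-marrow-derived dendritic cells, not LPS-stimulated, incubated with compounds at 0.1 and 1 µg/ml for 24 h. MIP-1α, CCL22 and TNF-α in culture supernatants measured by ELISA. % change = (B−A)/A×100 against untreated DCs.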

Assay [6] deals with Dendritic cell. The assay can be described thus: Myeloprotective activity assessed as inhibition of CCL22 secretion in mouse dendritic cells after 24 hrs by ELISA. The assay is classed as functional, cell-based. Summed up:
as §3

Assay [7] deals with Dendritic cell. The assay can be described thus: Myeloprotective activity assessed as inhibition of TNFalpha secretion in mouse dendritic cells after 24 hrs by ELISA relative to basal level. The assay is classed as functional, cell-based. The procedure, abridged:
as §3

One may read the pIC50 as the IC50 on a negative log10 scale, so that one unit is a factor of ten. Low values mean a high IC50, high ones a low IC50. Usually inhibition stands for the change of the read-out against control, counted positive when it falls. For `C#CCn1cc(C(=O)NCCCOC(=O)[C@@H](O)[C@@H](NC(=O)OC(C)(C)C)c2ccccc2)c(=O)c2ccc(Cl)nc21`, the pIC50 in the assay on PA-1 was less than 5.00; with DU-145, less than 5.00; with KB, less than 5.00; with SW-620, 5.52; in the assay on HBL-100 it was less than 5.00; in the assay on A549 it was less than 5.00. Further, the pIC50 in assay [1] is less than 5.00; in the assay on K562, less than 5.00; in the assay on NIH3T3 (Mus musculus) it was 5.11. The inhibition at 1 µg/mL in [2] is greater than 50%. The outcome with Dendritic cell [3] was Active.

With `C#CCn1cc(C(=O)NCCCOC(=O)CNC(=O)OC(C)(C)C)c(=O)c2cccnc21`, the pIC50 was 5.05 in the assay on PA-1; less than 5.00 in the assay on DU-145; 5.15 in the assay on KB; less than 5.00 in the assay with SW-620; less than 5.00 in the assay with HBL-100; less than 5.00 in the assay with A549. In addition, the pIC50 (in [1]; in the assay on K562; in the assay on NIH3T3 (Mus musculus)) was less than 5.00 throughout.

Broadly, the Inhibition is how much of the control response was suppressed. Consider `C#CCn1cc(C(=O)NCCCOC(=O)[C@H]2OC(C)(C)N(C(=O)OC(C)(C)C)[C@@H]2c2ccccc2)c(=O)c2cccnc21`, for which the Inhibition in assay [4] is listed as greater than 50%.

With `C#CCn1cc(C(=O)NCCCOC(=O)[C@H]2CCCN2C(=O)OC(C)(C)C)c(=O)c2ccc(C)nc21`, the pIC50 in the assay on PA-1 is less than 5.00; in the assay with DU-145, less than 5.00; in the assay with KB, 5.43; with SW-620, less than 5.00; in the assay on HBL-100, less than 5.00; in the assay with A549, less than 5.00. Further, the pIC50 (in [1]; with K562; in the assay on NIH3T3 (Mus musculus)) was less than 5.00 throughout.

`C#CCn1cc(C(=O)NCCCOC(=O)[C@H]2OC(C)(C)N(C(=O)OC(C)(C)C)[C@@H]2c2ccccc2)c(=O)c2ccc(Cl)nc21`: the pIC50 in the assay on PA-1 is 5.22; in the assay on DU-145, less than 5.00; in the assay on KB, less than 5.00; in the assay with SW-620 it was 5.40; in the assay on HBL-100, 5.86; with A549 it was less than 5.00. The pIC50 (in [1]; with K562; in the assay with NIH3T3 (Mus musculus)) was less than 5.00 throughout. Moreover, the inhibition at 1 µg/mL in assay [2] was greater than 50%. The Inhibition in [4] is reported as greater than 50%.

Regarding `C#CCn1cc(C(=O)N[C@@H](C)CCOC(=O)[C@H](C)NC(=O)OC(C)(C)C)c(=O)c2ccc(Cl)nc21`, the pIC50 in the assay with PA-1 was 5.31; in the assay on DU-145, less than 5.00; with KB it was 5.08; with SW-620 it was less than 5.00; with HBL-100, less than 5.00; in the assay on A549, less than 5.00. The pIC50 (in [1]; with K562; in the assay on NIH3T3 (Mus musculus)) was less than 5.00 throughout.

With `C#CCn1cc(C(=O)NCCCOC(=O)CNC(=O)OC(C)(C)C)c(=O)c2ccc(Cl)nc21`, in assay [2], the inhibition at 1 µg/mL is greater than 50%. Moreover, the result in the assay with Dendritic cell [3], in the assay on Dendritic cell [5], with Dendritic cell [6] and with Dendritic cell [7] was Active.

For the compound `C#CCn1cc(C(=O)N[C@@H](C)CCOC(=O)[C@H]2CCCN2C(=O)OC(C)(C)C)c(=O)c2ccc(Cl)nc21`, the pIC50 in the assay with PA-1 is 5.28; in the assay on DU-145 it was less than 5.00; in the assay with KB, 5.18; with SW-620, 5.48; in the assay with HBL-100 it was 5.08; in the assay on A549 it was less than 5.00. For the same compound, the pIC50 (in assay [1]; in the assay with K562; with NIH3T3 (Mus musculus)) was less than 5.00 in each case.

Consider `C#CCn1cc(C(=O)NCCCOC(=O)[C@@H](O)[C@@H](N)c2ccccc2)c(=O)c2ccc(Cl)nc21`, for which the Inhibition in assay [4] was greater than 50%.

`C#CCn1cc(C(=O)NCCCOC(=O)[C@H](C)NC(=O)OC(C)(C)C)c(=O)c2ccc(Cl)nc21`: the pIC50 in the assay on PA-1 was less than 5.00; in the assay with DU-145, less than 5.00; with KB, less than 5.00; in the assay on SW-620 it was less than 5.00; in the assay on HBL-100 it was 5.27; in the assay on A549, less than 5.00. Also, the pIC50 in assay [1] was less than 5.00; in the assay on K562, less than 5.00; in the assay with NIH3T3 (Mus musculus), 5.04. Besides, the outcome with Dendritic cell [5], in the assay with Dendritic cell [6] and in the assay on Dendritic cell [7] was Active.

Consider `C#CCn1cc(C(=O)NCCCOC(=O)[C@H]2CCCN2C(=O)OC(C)(C)C)c(=O)c2ccc(Cl)nc21`, for which the pIC50 with PA-1 was less than 5.00; in the assay on DU-145, less than 5.00; in the assay with KB, less than 5.00; with SW-620 it was less than 5.00; in the assay with HBL-100, 5.43; with A549, less than 5.00. Further, the pIC50 in [1] is 5.12; in the assay with K562, less than 5.00; with NIH3T3 (Mus musculus), 5.08. Further, the inhibition at 1 µg/mL in assay [2] is greater than 50%. Also, the result in the assay with Dendritic cell [3], in the assay with Dendritic cell [5], in the assay on Dendritic cell [6] and with Dendritic cell [7] was Active.
